Assay results published in ChEMBL document CHEMBL1155270, “Modifications at the C-terminus to improve pyrrole-imidazole polyamide activity in cell culture” (J Med Chem, 2009).

The compounds below were run on Nucleic Acid (assay: Binding affinity to 14mer DNA assessed as change in melting temperature by spectrophotometry).
Assay type: nucleic-acid assay
Procedure, shortened: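 Thermal melting of 14-mer oligonucleotide duplexes (HRE or ARE sequence) with and without polyamide, read by UV spectrophotometry in 1 cm quartz cuvettes with a thermostatted holder. Buffer was 10 mM sodium cacodylate, 10 mM KCl, 10 mM MgCl2, 5 mM CaCl2, pH 7.0. ΔTm is taken relative to the free duplex.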

ΔTm	Compound
4.1 °C	Cn1cc(NC(=O)c2cc(NC(=O)c3cc(NC(=O)c4nc(NC(=O)[C@H](N)CCNC(=O)c5nc(NC(=O)c6cc(NC(=O)c7nc(NC(=O)c8nccn8C)cn7C)cn6C)cn5C)cn4C)cn3C)cn2C)cc1C(=O)NCCCN
3.6 °C	CN(C)CCCNC(=O)CCNC(=O)c1cc(NC(=O)c2cc(NC(=O)c3nc(NC(=O)c4cc(NC(=O)[C@H](N)CCNC(=O)c5nc(NC(=O)c6cc(NC(=O)c7cc(NC(=O)c8nccn8C)cn7C)cn6C)cn5C)cn4C)cn3C)cn2C)cn1C
3.1 °C	CN(CCCN)CCCNC(=O)c1cc(NC(=O)c2cc(NC(=O)c3cc(NC(=O)c4nc(NC(=O)[C@H](N)CCNC(=O)c5nc(NC(=O)c6cc(NC(=O)c7nc(NC(=O)c8nccn8C)cn7C)cn6C)cn5C)cn4C)cn3C)cn2C)cn1C
0.5 °C	Cn1cc(NC(=O)c2cc(NC(=O)c3cc(NC(=O)c4nc(NC(=O)[C@H](N)CCNC(=O)c5nc(NC(=O)c6cc(NC(=O)c7nc(NC(=O)c8nccn8C)cn7C)cn6C)cn5C)cn4C)cn3C)cn2C)cc1C(=O)NCCCNC(=O)c1cccc(C(=O)O)c1
4 °C	CN(CCCNC(=O)c1cccc(C(=O)O)c1)CCCNC(=O)c1cc(NC(=O)c2cc(NC(=O)c3nc(NC(=O)c4cc(NC(=O)[C@H](N)CCNC(=O)c5nc(NC(=O)c6cc(NC(=O)c7cc(NC(=O)c8nccn8C)cn7C)cn6C)cn5C)cn4C)cn3C)cn2C)cn1C
0.1 °C	Cn1cc(NC(=O)c2cc(NC(=O)c3cc(NC(=O)c4nc(NC(=O)[C@H](N)CCNC(=O)c5nc(NC(=O)c6cc(NC(=O)c7nc(NC(=O)c8nccn8C)cn7C)cn6C)cn5C)cn4C)cn3C)cn2C)cc1C(=O)NCCCON
-0.9 °C	Cn1cc(NC(=O)c2cc(NC(=O)c3nc(NC(=O)c4cc(NC(=O)[C@H](N)CCNC(=O)c5nc(NC(=O)c6cc(NC(=O)c7cc(NC(=O)c8nccn8C)cn7C)cn6C)cn5C)cn4C)cn3C)cn2C)cc1C(=O)NCCCCCCCN
0.7 °C	Cn1cc(NC(=O)c2cc(NC(=O)c3cc(NC(=O)c4nc(NC(=O)[C@H](N)CCNC(=O)c5nc(NC(=O)c6cc(NC(=O)c7nc(NC(=O)c8nccn8C)cn7C)cn6C)cn5C)cn4C)cn3C)cn2C)cc1C(=O)NCCCCCCCNC(=O)c1cccc(C(=O)O)c1
0.9 °C	CN(CCCNC(=O)c1cccc(C(=O)O)c1)CCCNC(=O)c1cc(NC(=O)c2cc(NC(=O)c3cc(NC(=O)c4nc(NC(=O)[C@H](N)CCNC(=O)c5nc(NC(=O)c6cc(NC(=O)c7nc(NC(=O)c8nccn8C)cn7C)cn6C)cn5C)cn4C)cn3C)cn2C)cn1C
6.4 °C	CN(CCCN)CCCNC(=O)c1cc(NC(=O)c2cc(NC(=O)c3nc(NC(=O)c4cc(NC(=O)[C@H](N)CCNC(=O)c5nc(NC(=O)c6cc(NC(=O)c7cc(NC(=O)c8nccn8C)cn7C)cn6C)cn5C)cn4C)cn3C)cn2C)cn1C
5.3 °C	Cn1cc(NC(=O)c2cc(NC(=O)c3nc(NC(=O)c4cc(NC(=O)[C@H](N)CCNC(=O)c5nc(NC(=O)c6cc(NC(=O)c7cc(NC(=O)c8nccn8C)cn7C)cn6C)cn5C)cn4C)cn3C)cn2C)cc1C(=O)NCCCN
2.6 °C	Cn1cc(NC(=O)c2cc(NC(=O)c3nc(NC(=O)c4cc(NC(=O)[C@H](N)CCNC(=O)c5nc(NC(=O)c6cc(NC(=O)c7cc(NC(=O)c8nccn8C)cn7C)cn6C)cn5C)cn4C)cn3C)cn2C)cc1C(=O)NCCCCCCCNC(=O)c1cccc(C(=O)O)c1
2.1 °C	Cn1cc(NC(=O)c2cc(NC(=O)c3cc(NC(=O)c4nc(NC(=O)[C@H](N)CCNC(=O)c5nc(NC(=O)c6cc(NC(=O)c7nc(NC(=O)c8nccn8C)cn7C)cn6C)cn5C)cn4C)cn3C)cn2C)cc1C(=O)NCCCCCCCN
1.5 °C	Cn1cc(NC(=O)c2cc(NC(=O)c3nc(NC(=O)c4cc(NC(=O)[C@H](N)CCNC(=O)c5nc(NC(=O)c6cc(NC(=O)c7cc(NC(=O)c8nccn8C)cn7C)cn6C)cn5C)cn4C)cn3C)cn2C)cc1C(=O)NCCCNC(=O)c1cccc(C(=O)O)c1

Each compound was assayed on Nucleic Acid (assay: Binding affinity to 5'-TTGCAGAACAGCAA-3' sequence of DNA assessed as change in melting temperature by spectrophotometry).
Assay type: nucleic-acid assay

ΔTm	Compound
11.1 °C	Cn1cc(NC(=O)c2cc(NC(=O)c3cc(NC(=O)c4nc(NC(=O)[C@H](N)CCNC(=O)c5cc(NC(=O)c6cc(NC(=O)c7cc(NC(=O)c8nccn8C)cn7C)cn6C)cn5C)cn4C)cn3C)cn2C)cc1C(=O)NCCCNC(=O)c1cccc(C(=O)O)c1
14.3 °C	CN(C)CCCNC(=O)CCNC(=O)c1cc(NC(=O)c2cc(NC(=O)c3cc(NC(=O)c4nc(NC(=O)[C@H](N)CCNC(=O)c5cc(NC(=O)c6cc(NC(=O)c7cc(NC(=O)c8nccn8C)cn7C)cn6C)cn5C)cn4C)cn3C)cn2C)cn1C
14.3 °C	Cn1cc(NC(=O)c2cc(NC(=O)c3cc(NC(=O)c4nc(NC(=O)[C@H](N)CCNC(=O)c5cc(NC(=O)c6cc(NC(=O)c7cc(NC(=O)c8nccn8C)cn7C)cn6C)cn5C)cn4C)cn3C)cn2C)cc1C(=O)NCCCCCCCN
16.2 °C	Cn1cc(NC(=O)c2cc(NC(=O)c3cc(NC(=O)c4nc(NC(=O)[C@H](N)CCNC(=O)c5cc(NC(=O)c6cc(NC(=O)c7cc(NC(=O)c8nccn8C)cn7C)cn6C)cn5C)cn4C)cn3C)cn2C)cc1C(=O)NCCCN
17.3 °C	CN(CCCN)CCCNC(=O)c1cc(NC(=O)c2cc(NC(=O)c3cc(NC(=O)c4nc(NC(=O)[C@H](N)CCNC(=O)c5cc(NC(=O)c6cc(NC(=O)c7cc(NC(=O)c8nccn8C)cn7C)cn6C)cn5C)cn4C)cn3C)cn2C)cn1C

Each compound was assayed on LNCaP (assay: Cytotoxicity against human LNCAP cells after 48 hrs by WST1 assay).
Assay type: functional, cell-based
Procedure, shortened: (§1)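 LNCaP cells were seeded at 10-15 × 10^2 per well and allowed to settle 48 h before polyamide was added as 2× media solutions (DMSO <0.1%). After 48 h exposure, media was replaced and cells recovered 24 h. WST-1 was added for 30 min and A450 read. Wells were corrected for media-only background and normalized to untreated controls.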

Compound	IC50
Cn1cc(NC(=O)c2cc(NC(=O)c3cc(NC(=O)c4nc(NC(=O)[C@H](N)CCNC(=O)c5cc(NC(=O)c6cc(NC(=O)c7cc(NC(=O)c8nccn8C)cn7C)cn6C)cn5C)cn4C)cn3C)cn2C)cc1C(=O)NCCCNC(=O)c1cccc(C(=O)O)c1	> 30 µM

These compounds were tested on Nucleic Acid (assay: Binding affinity to 5'-GTGCATACGTGGGC-3' sequence of DNA assessed as change in melting temperature by spectrophotometry).
Assay type: nucleic-acid assay

ΔTm	Compound
13.5 °C	Cn1cc(NC(=O)c2cc(NC(=O)c3nc(NC(=O)c4cc(NC(=O)[C@H](N)CCNC(=O)c5nc(NC(=O)c6cc(NC(=O)c7cc(NC(=O)c8sccc8Cl)cn7C)cn6C)cn5C)cn4C)cn3C)cn2C)cc1C(=O)NCCCN
12.4 °C	CN(C)CCCNC(=O)CCNC(=O)c1cc(NC(=O)c2cc(NC(=O)c3nc(NC(=O)c4cc(NC(=O)[C@H](N)CCNC(=O)c5nc(NC(=O)c6cc(NC(=O)c7cc(NC(=O)c8sccc8Cl)cn7C)cn6C)cn5C)cn4C)cn3C)cn2C)cn1C
10.6 °C	Cn1cc(NC(=O)c2cc(NC(=O)c3nc(NC(=O)c4cc(NC(=O)[C@H](N)CCNC(=O)c5nc(NC(=O)c6cc(NC(=O)c7cc(NC(=O)c8sccc8Cl)cn7C)cn6C)cn5C)cn4C)cn3C)cn2C)cc1C(=O)NCCCON
9.5 °C	Cn1cc(NC(=O)c2cc(NC(=O)c3nc(NC(=O)c4cc(NC(=O)[C@H](N)CCNC(=O)c5nc(NC(=O)c6cc(NC(=O)c7cc(NC(=O)c8sccc8Cl)cn7C)cn6C)cn5C)cn4C)cn3C)cn2C)cc1C(=O)NCCCNC(=O)c1cccc(C(=O)O)c1
1.6 °C	CN(C)CCCNC(=O)CCNC(=O)c1cc(NC(=O)c2cc(NC(=O)c3cc(NC(=O)c4nc(NC(=O)[C@H](N)CCNC(=O)c5nc(NC(=O)c6cc(NC(=O)c7nc(NC(=O)c8nccn8C)cn7C)cn6C)cn5C)cn4C)cn3C)cn2C)cn1C
9 °C	Cn1cc(NC(=O)c2cc(NC(=O)c3nc(NC(=O)c4cc(NC(=O)[C@H](N)CCNC(=O)c5nc(NC(=O)c6cc(NC(=O)c7cc(NC(=O)c8sccc8Cl)cn7C)cn6C)cn5C)cn4C)cn3C)cn2C)cc1C(=O)NCCCCCCCNC(=O)c1cccc(C(=O)O)c1
14.8 °C	CN(CCCN)CCCNC(=O)c1cc(NC(=O)c2cc(NC(=O)c3nc(NC(=O)c4cc(NC(=O)[C@H](N)CCNC(=O)c5nc(NC(=O)c6cc(NC(=O)c7cc(NC(=O)c8sccc8Cl)cn7C)cn6C)cn5C)cn4C)cn3C)cn2C)cn1C
12.7 °C	Cn1cc(NC(=O)c2cc(NC(=O)c3nc(NC(=O)c4cc(NC(=O)[C@H](N)CCNC(=O)c5nc(NC(=O)c6cc(NC(=O)c7cc(NC(=O)c8sccc8Cl)cn7C)cn6C)cn5C)cn4C)cn3C)cn2C)cc1C(=O)NCCCCCCCN

The compounds below were run on LNCaP (assay: Cytotoxicity against human LNCAP cells assessed as cell viability at 0.01 to 30 uM after 48 hrs by WST1 assay).
Assay type: functional
Procedure, shortened: as §1

Compound	Activity
Cn1cc(NC(=O)c2cc(NC(=O)c3cc(NC(=O)c4nc(NC(=O)[C@H](N)CCNC(=O)c5cc(NC(=O)c6cc(NC(=O)c7cc(NC(=O)c8nccn8C)cn7C)cn6C)cn5C)cn4C)cn3C)cn2C)cc1C(=O)NCCCNC(=O)c1cccc(C(=O)O)c1	<50%
CN(CCCNC(=O)c1cccc(C(=O)O)c1)CCCNC(=O)c1cc(NC(=O)c2cc(NC(=O)c3nc(NC(=O)c4cc(NC(=O)[C@H](N)CCNC(=O)c5nc(NC(=O)c6cc(NC(=O)c7cc(NC(=O)c8nccn8C)cn7C)cn6C)cn5C)cn4C)cn3C)cn2C)cn1C	<50%
Cn1cc(NC(=O)c2cc(NC(=O)c3nc(NC(=O)c4cc(NC(=O)[C@H](N)CCNC(=O)c5nc(NC(=O)c6cc(NC(=O)c7cc(NC(=O)c8nccn8C)cn7C)cn6C)cn5C)cn4C)cn3C)cn2C)cc1C(=O)NCCCCCCCNC(=O)c1cccc(C(=O)O)c1	<50%
Cn1cc(NC(=O)c2cc(NC(=O)c3nc(NC(=O)c4cc(NC(=O)[C@H](N)CCNC(=O)c5nc(NC(=O)c6cc(NC(=O)c7cc(NC(=O)c8nccn8C)cn7C)cn6C)cn5C)cn4C)cn3C)cn2C)cc1C(=O)NCCCNC(=O)c1cccc(C(=O)O)c1	<50%
